What all share (assay type): cell-based
The nature of data set [1]: Inhibition of GLUT in HEK293 cells assessed as reduction in 2-deoxyglucose uptake pretreated for 10 mins followed by 2-deoxyglucose addition in presence of choline buffer measured after 1 hr by resazurin dye based fluorescence assay. Particulars: human.
Data set [2] in a line: Inhibition of GLUT in HEK293 cells assessed as reduction in 2-deoxyglucose uptake pretreated for 10 mins followed by 2-deoxyglucose addition in presence of sodium buffer measured after 1 hr by resazurin dye based fluorescence assay. The settings on record: human. On the technique in general: Alamar Blue is a resazurin reagent that responds to reducing activity.
Data set [3] concerns HEK293. Put plainly: Cytotoxicity in HEK293 cells assessed as cell viability at 100 uM measured after 20 to 24 hrs by Cell-Titer Blue fluorescence assay. The settings on record: human, hek293, 100 µM. The method in brief:
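HEK293 cells (DMEM, 10% FBS, 37 °C, 5% CO2) seeded 2.0 × 10^4 cells/well 24 h before; compound at 100 µM in triplicate, 20-24 h at 37 °C; CellTiter-Blue 4 h at 37 °C; fluorescence ex 560/em 590 nm; viability as treated/untreated fluorescence ratio, %. DMSO-treated wells run alongside. Mean ± SD of three independent experiments.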

For data set [4], the target named is T1, Sodium/glucose cotransporter 2 (Homo sapiens, UniProt P31639).
T1 sequence (P31639 whole entry): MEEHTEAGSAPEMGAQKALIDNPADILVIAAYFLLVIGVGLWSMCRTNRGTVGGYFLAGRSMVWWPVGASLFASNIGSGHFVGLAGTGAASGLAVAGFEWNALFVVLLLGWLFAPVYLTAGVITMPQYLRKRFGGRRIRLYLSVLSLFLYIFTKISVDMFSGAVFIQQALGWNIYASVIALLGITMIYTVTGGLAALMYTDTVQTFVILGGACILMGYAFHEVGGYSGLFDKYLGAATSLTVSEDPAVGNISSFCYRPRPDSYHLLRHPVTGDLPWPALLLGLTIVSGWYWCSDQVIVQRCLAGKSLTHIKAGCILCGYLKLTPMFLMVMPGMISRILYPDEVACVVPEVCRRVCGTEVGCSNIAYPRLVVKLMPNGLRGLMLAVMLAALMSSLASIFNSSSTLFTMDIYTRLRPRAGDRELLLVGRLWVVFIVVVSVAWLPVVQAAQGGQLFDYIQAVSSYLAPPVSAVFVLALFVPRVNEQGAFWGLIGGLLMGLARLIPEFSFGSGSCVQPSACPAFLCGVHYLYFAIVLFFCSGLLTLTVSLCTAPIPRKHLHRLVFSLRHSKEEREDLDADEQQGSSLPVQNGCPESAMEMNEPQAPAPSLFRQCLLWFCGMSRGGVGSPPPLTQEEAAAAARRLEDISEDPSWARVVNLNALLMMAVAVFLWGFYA
Description: Inhibition of human SGLT2 expressed in HEK293 cells assessed as reduction in 2-deoxyglucose uptake pretreated for 10 mins followed by 2-deoxyglucose addition in presence of sodium buffer measured after 1 hr by resazurin dye based fluorescence assay.

Data set [5] concerns the target T2, Sodium/glucose cotransporter 2 (Homo sapiens) (UniProt P31639).
T2 sequence (whole entry): T1 sequence (P31639 whole entry)
Put plainly: Inhibition of human SGLT2 expressed in HEK293 cells assessed as reduction in 2-deoxyglucose uptake at 100 uM pretreated for 10 mins followed by 2-deoxyglucose addition in presence of sodium buffer measured after 1 hr by resazurin dye based fluorescence assay. An outline of the steps:
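Stably transfected HEK293 expressing human SGLT2 (pCMV6-Neo, G418-selected), 2.0 × 10^4 cells/well, 24 h; 1 h preincubation in KRPH buffer at 37 °C; compound 100 µM; 2-deoxyglucose 1 mM, 1 h at 37 °C; NaOH lysis at 80-85 °C, neutralised; enzymatic cycling (G6PDH, NADP+, diaphorase, 10 µM resazurin, pH 8.2) 15-20 h; fluorescence ex 560/em 590 nm. Mean ± SD, three independent experiments.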

The target in data set [6] is T3, Sodium/glucose cotransporter 1 (Homo sapiens, UniProt P13866).
T3 sequence (P13866 whole entry): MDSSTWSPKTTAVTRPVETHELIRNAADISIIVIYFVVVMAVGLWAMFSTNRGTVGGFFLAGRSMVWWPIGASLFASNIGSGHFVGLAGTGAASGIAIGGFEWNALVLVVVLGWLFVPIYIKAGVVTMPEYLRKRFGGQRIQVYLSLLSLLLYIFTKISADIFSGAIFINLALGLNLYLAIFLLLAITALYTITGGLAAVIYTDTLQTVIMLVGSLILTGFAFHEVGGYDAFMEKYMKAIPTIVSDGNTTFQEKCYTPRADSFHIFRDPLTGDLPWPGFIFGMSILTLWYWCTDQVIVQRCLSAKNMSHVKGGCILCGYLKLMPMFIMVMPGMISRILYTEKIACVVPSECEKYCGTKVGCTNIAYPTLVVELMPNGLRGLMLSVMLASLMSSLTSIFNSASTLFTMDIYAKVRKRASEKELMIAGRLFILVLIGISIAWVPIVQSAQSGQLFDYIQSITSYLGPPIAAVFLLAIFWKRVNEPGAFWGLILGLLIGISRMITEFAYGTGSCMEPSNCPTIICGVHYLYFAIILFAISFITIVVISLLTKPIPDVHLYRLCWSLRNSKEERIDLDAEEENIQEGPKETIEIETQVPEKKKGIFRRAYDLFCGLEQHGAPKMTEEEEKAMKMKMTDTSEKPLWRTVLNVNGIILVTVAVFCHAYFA
Description: Inhibition of human SGLT1 expressed in HEK293 cells assessed as reduction in 2-deoxyglucose uptake at 100 uM pretreated for 10 mins followed by 2-deoxyglucose addition in presence of sodium buffer measured after 1 hr by resazurin dye based fluorescence assay. The settings on record: hek293, 1 h.

The nature of data set [7]: Inhibition of GLUT in HEK293 cells assessed as reduction in 2-deoxyglucose uptake at 100 uM pretreated for 10 mins followed by 2-deoxyglucose addition in presence of choline buffer measured after 1 hr by resazurin dye based fluorescence assay. The settings on record: human. An outline of the steps:
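SGLT1 and SGLT2 stable HEK293 lines (G418-selected) assayed in sodium-free buffer, NaCl replaced by choline chloride; compounds at 100 µM; phlorizin and cytochalasin B as controls. 2-deoxyglucose 1 mM, 1 h at 37 °C; lysis in 0.1 M NaOH, 80-85 °C 40 min, neutralised; G6PDH/NADP+/diaphorase/resazurin cycling 15-20 h at 37 °C; resorufin fluorescence ex 560/em 590 nm.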

The values that follow come from ChEMBL document CHEMBL4002619, “Targeting Type 2 Diabetes with C-Glucosyl Dihydrochalcones as Selective Sodium Glucose Co-Transporter 2 (SGLT2) Inhibitors: Synthesis and Biological Evaluation” (J Med Chem, 2017).

pIC50: −log10 of the molar value. The source made the active and inactive calls. The rule behind the calls is not given here.

With `C=C1[C@@H](C)[C@H]2[C@H](Cc3ccccc3)NC(=O)[C@]23OC(=O)/C=C/[C@H](O)CCC[C@@H](C)C/C=C/[C@H]3[C@@H]1O` [CYTOCHALASIN B], the “inhibition (INH)” value in data set [1] and in data set [2] was “Active” in each case.

Broadly, the pIC50 is −log10 of the IC50, conventionally taken in molar units. `COc1ccc(CCC(=O)c2c(O)cc(O)c([C@@H]3O[C@H](CO)[C@@H](O)[C@H](O)[C@H]3O)c2O)cc1`: in data set [3], the Activity result is “Non-Toxic”. Further, the pIC50 in data set [4] was 7.67. The inhibition entry in data set [5] was “Active”. In addition, the results for the “inhibition (INH)” value in data set [6] and in data set [7] were “Active” and “Not Active”, respectively.

`O=C(CCc1ccc(O)cc1)c1c(O)cc(O)c([C@@H]2O[C@H](CO)[C@@H](O)[C@H](O)[C@H]2O)c1O`: the Activity entry in data set [3] is given as “Non-Toxic”. Also, the pIC50 in data set [4] was 7.92. Moreover, the inhibition entry in data set [5] is “Active”. The results for the “inhibition (INH)” value in data set [6] and in data set [7] were “Active” and “Not Active”, respectively.
